According to ChEMBL document CHEMBL3865817, “Synthesis and biological evaluation of C(5)-substituted derivatives of leukotriene biosynthesis inhibitor BRP-7” (Eur J Med Chem, 2016):
The source made the active and inactive calls. The rule behind the calls is not given here.

Assays:
[1] = target: T1, Arachidonate 5-lipoxygenase-activating protein (Homo sapiens) (UniProt P20292); test: (§1) Inhibition of FLAP in human neutrophils assessed as suppression of A23187-stimulated 5-LO product formation using arachidonic acid as substrate measured as residual activity at 1 uM preincubated for 15 mins followed by A23187/arachidonic acid addition after 10 mins RP-HPLC/UV analysis relative to control
T1 sequence (whole entry): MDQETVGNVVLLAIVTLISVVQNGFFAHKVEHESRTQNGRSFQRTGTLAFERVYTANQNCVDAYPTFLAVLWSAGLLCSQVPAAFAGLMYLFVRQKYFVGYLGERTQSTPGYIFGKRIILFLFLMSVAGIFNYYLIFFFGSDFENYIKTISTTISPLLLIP
Method in brief: (§2)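 Neutrophils were isolated from human blood by dextran sedimentation, Nycoprep centrifugation and hypotonic lysis of erythrocytes, then resuspended in PGC buffer (PBS pH 7.4, 1 mg/ml glucose, 1 mM CaCl2). Cells were pre-incubated with compound or vehicle (0.1% DMSO) for 15 min at 37 °C, stimulated with 2.5 µM A23187 for 10 min, and stopped with methanol. Internal standard PGB1. 5-LO products (LTB4, its trans isomers, 5-H(P)ETE) were measured by HPLC.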

[2] = target: T1, Arachidonate 5-lipoxygenase-activating protein (Homo sapiens); test: as §1, with “at 10” for “at 1”; method in brief: as §2
[3] = target: T2, Polyunsaturated fatty acid 5-lipoxygenase (Homo sapiens) (UniProt P09917); conditions: 3 uM
T2 sequence (whole entry): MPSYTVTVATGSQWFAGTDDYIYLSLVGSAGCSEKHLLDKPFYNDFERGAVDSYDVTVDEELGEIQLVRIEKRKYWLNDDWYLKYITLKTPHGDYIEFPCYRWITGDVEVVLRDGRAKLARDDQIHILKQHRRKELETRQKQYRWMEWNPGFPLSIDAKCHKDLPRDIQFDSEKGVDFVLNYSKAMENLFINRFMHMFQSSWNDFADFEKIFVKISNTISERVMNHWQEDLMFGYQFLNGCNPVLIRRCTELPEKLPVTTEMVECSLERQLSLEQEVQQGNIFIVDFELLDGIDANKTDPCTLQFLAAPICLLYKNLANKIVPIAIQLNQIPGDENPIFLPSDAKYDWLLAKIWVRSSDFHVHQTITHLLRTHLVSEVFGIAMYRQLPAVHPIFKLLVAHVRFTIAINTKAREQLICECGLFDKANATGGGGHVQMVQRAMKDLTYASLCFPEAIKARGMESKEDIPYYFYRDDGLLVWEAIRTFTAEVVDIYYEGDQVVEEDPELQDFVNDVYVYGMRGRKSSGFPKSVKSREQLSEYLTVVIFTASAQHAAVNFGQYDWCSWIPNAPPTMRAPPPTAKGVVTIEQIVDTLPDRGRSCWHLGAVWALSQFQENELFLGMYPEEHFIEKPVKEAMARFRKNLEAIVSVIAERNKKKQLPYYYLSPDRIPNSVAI

[4] = target: T3, Arachidonate 5-lipoxygenase-activating protein (Homo sapiens, UniProt P20292); test: (§3) Inhibition of FLAP in human neutrophils assessed as suppression of A23187-stimulated 5-LO product formation using arachidonic acid as substrate preincubated for 15 mins followed by A23187/arachidonic acid addition after 10 mins RP-HPLC/UV analysis; method in brief: as §2
T3 sequence (P20292 whole entry): T1 sequence (whole entry)

[5] = target: T1, Arachidonate 5-lipoxygenase-activating protein (Homo sapiens); test: Inhibition of FLAP (unknown origin) expressed in HEK293 cells co-expressing 5-LO assessed as suppression of A23187-stimulated 5-LO product formation at 0.3 uM using arachidonic acid as substrate preincubated for 15 mins followed by A23187/substrate addition by RP-HPLC analysis; type: cell-based
[6] = target: T1, Arachidonate 5-lipoxygenase-activating protein (Homo sapiens); test: as §3; method in brief: as §2
[7] = target: T1, Arachidonate 5-lipoxygenase-activating protein (Homo sapiens); test: Potency index, ratio of BRP-7 IC50 to compound IC50 for FLAP in human neutrophils
[8] = target: T3, Arachidonate 5-lipoxygenase-activating protein; test: Inhibition of FLAP in human monocytes assessed as suppression of A23187-stimulated 5-LO product formation preincubated for 15 mins followed by A23187 after 10 mins RP-HPLC/UV analysis; type: cell-based
[9] = target: T3, Arachidonate 5-lipoxygenase-activating protein; test: Inhibition of FLAP in human monocytes assessed as suppression of A23187-stimulated 5-LO product formation using 10 uM arachidonic acid as substrate preincubated for 15 mins followed by A23187/arachidonic acid addition after 10 mins by RP-HPLC/UV analysis; type: cell-based
[10] = target: T3, Arachidonate 5-lipoxygenase-activating protein; test: Inhibition of FLAP in human monocytes assessed as suppression of fMLP/LPS-stimulated cys-LT formation preincubated for 15 mins measured after 10 mins by ELISA; type: cell-based

SMILES | Activity [1] | Activity [2] | further results
CC(C)Cc1ccc(C(C)c2nc3cc(OCc4cccc(F)c4)ccc3n2Cc2ccccc2C(F)(F)F)cc1 (stereo not given) | 92% | 85.9% | –
Cc1cccc(COc2ccc3c(c2)nc(C(C)c2ccc(CC(C)C)cc2)n3Cc2ccccc2C(F)(F)F)c1 (stereo not given) | 98.2% | – | –
CC(c1cc2ccccc2s1)N(O)C(N)=O (stereo not given) | – | – | inhibition [3]: > 80%
COc1ccc(COc2ccc3c(c2)nc(C(C)c2ccc(CC(C)C)cc2)n3Cc2ccccc2C(F)(F)F)cc1 (stereo not given) | 81.6% | 80.1% | –
CC(C)Cc1ccc(C(C)c2nc3cc(OCc4ccccc4C#N)ccc3n2Cc2ccccc2Cl)cc1 (stereo not given) | 39.9% | 15.6% | IC50 [4]: 120 nM
CC(C)Cc1ccc(C(C)c2nc3cc(OCc4ccc(C#N)cc4)ccc3n2Cc2ccccc2C(F)(F)F)cc1 (stereo not given) | 71.1% | – | –
CC(C)Cc1ccc(C(C)c2nc3cc(OCc4ccc(OC(F)(F)F)cc4)ccc3n2Cc2ccccc2C(F)(F)F)cc1 (stereo not given) | 99.9% | – | –
CC(C)=CCOc1ccc2c(c1)nc(C(C)c1ccc(CC(C)C)cc1)n2Cc1ccccc1C(F)(F)F (stereo not given) | 60.2% | – | –
Cc1ccccc1COc1ccc2c(c1)nc(C(C)c1ccc(CC(C)C)cc1)n2Cc1ccccc1C(F)(F)F (stereo not given) | 97.1% | 89.7% | –
CC(C)Cc1ccc(C(C)c2nc3cc(C#N)ccc3n2Cc2ccccc2Cl)cc1 (stereo not given) | 0% | – | inhibition [5]: Active; inhibition [6]: Dose-dependent effect; IC50 [4]: 70 nM; Ratio IC50 [7]: 4.4; IC50 [8]: 26 nM; IC50 [9]: 35 nM; IC50 [10]: 12 nM
CC(C)Cc1ccc(C(C)c2nc3cc(OCc4ccccc4C(F)(F)F)ccc3n2Cc2ccccc2C(F)(F)F)cc1 (stereo not given) | 90.9% | – | –
CC(C)c1ccc2c(c1)c(SC(C)(C)C)c(CC(C)(C)C(=O)O)n2Cc1ccc(Cl)cc1 | 2.7% | – | inhibition [5]: Active
CCC#CCOc1ccc2c(c1)nc(C(C)c1ccc(CC(C)C)cc1)n2Cc1ccccc1C(F)(F)F (stereo not given) | 55.6% | – | –
CC(C)Cc1ccc(C(C)c2nc3cc(OCc4ccc(C(C)(C)C)cc4)ccc3n2Cc2ccccc2C(F)(F)F)cc1 (stereo not given) | 94.9% | 94% | –
CC(C)Cc1ccc(C(C)c2nc3cc(OCc4ccc(Br)cc4)ccc3n2Cc2ccccc2C(F)(F)F)cc1 (stereo not given) | 108% | 94.4% | –
CC(C)Cc1ccc(C(C)c2nc3cc(OCc4ccccc4Cl)ccc3n2Cc2ccccc2C(F)(F)F)cc1 (stereo not given) | 92.2% | 92.2% | –

Second part, led by results:

Activity [1] | Activity [2] | SMILES | further results
7.5% | 0.6% | C=CCOc1ccc2c(c1)nc(C(C)c1ccc(CC(C)C)cc1)n2Cc1ccccc1C(F)(F)F (stereo not given) | IC50 [4]: 170 nM
0% | – | CC(C)Cc1ccc(C(C)c2nc3cc(OCc4ccccn4)ccc3n2Cc2ccccc2C(F)(F)F)cc1 (stereo not given) | IC50 [4]: 150 nM
65.2% | – | CC(C)Cc1ccc(C(C)c2nc3cc(OCc4ccccc4C#N)ccc3n2Cc2ccccc2C(F)(F)F)cc1 (stereo not given) | –
92.6% | 90.5% | Cc1ccc(COc2ccc3c(c2)nc(C(C)c2ccc(CC(C)C)cc2)n3Cc2ccccc2C(F)(F)F)cc1 (stereo not given) | –
58.1% | – | CCCCOc1ccc2c(c1)nc(C(C)c1ccc(CC(C)C)cc1)n2Cc1ccccc1C(F)(F)F (stereo not given) | –
91.7% | 94.3% | CC(C)Cc1ccc(C(C)c2nc3cc(OCc4ccc(C(F)(F)F)cc4)ccc3n2Cc2ccccc2C(F)(F)F)cc1 (stereo not given) | –
1.9% | – | COC(=O)COc1ccc2c(c1)nc(C(C)c1ccc(CC(C)C)cc1)n2Cc1ccccc1C(F)(F)F (stereo not given) | IC50 [4]: 210 nM
